From ChEMBL document CHEMBL4699576, “Oxidized Juncuenin B Analogues with Increased Antiproliferative Activity on Human Adherent Cell Lines: Semisynthesis and Biological Evaluation” (J Nat Prod, 2020)
Active and inactive are the calls of the source. The rule behind the calls is not given here.

How the values were obtained:
A2780 [1] = assay: Antiproliferative activity against human A2780 cells assessed as reduction in cell viability after 72 hrs by MTT assay; type: functional, cell-based; details: A2780, 72 h
Summary of the method: (§1)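 Cells were grown in MEM with 10% FBS, 1% nonessential amino acids and 1% penicillin–streptomycin–amphotericin B at 37 °C in humidified 5% CO2. They were seeded at 5000 cells/well and exposed to 0.1–30 μM compound for 72 h. MTT (5 mg/mL solution) was added for 4 h, and formazan was dissolved in DMSO and read at 545 nm against untreated cells. IC50 values came from normalized sigmoidal dose–response fits.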

[2] = Selectivity ratio of IC50 for antiproliferative activity against human T47D cells to IC50 for antiproliferative activity against human MCF7 cells; type: functional
NIH3T3 [3] = assay: Antiproliferative activity against mouse NIH/3T3 cells assessed as reduction in cell viability after 72 hrs by MTT assay; type: functional, cell-based; details: NIH3T3, 72 h; summary of the method: as §1
MDA-MB-231 = assay: Antiproliferative activity against human MDA-MB-231 cells assessed as reduction in cell viability after 72 hrs by MTT assay; type: functional, cell-based; details: MDA-MB-231, 72 h
HeLa [4] = assay: Antiproliferative activity against human HeLa cells assessed as reduction in cell viability after 72 hrs by MTT assay; type: functional, cell-based; summary of the method: as §1
MCF7 [5] = assay: Antiproliferative activity against human MCF7 cells assessed as reduction in cell viability after 72 hrs by MTT assay; type: functional, cell-based; details: MCF7, 72 h; summary of the method: as §1
SGC-7901 = assay: Antiproliferative activity against human SGC-7901 cells assessed as reduction in cell viability after 48 hrs by Alamar Blue assay; type: functional, cell-based; details: SGC-7901, 48 h
AGS = assay: Antiproliferative activity against human AGS cells assessed as reduction in cell viability after 48 hrs by Alamar Blue assay; type: functional, cell-based
T47D [6] = assay: Antiproliferative activity against human T47D cells assessed as reduction in cell viability at 0.1 to 30 uM after 72 hrs by MTT assay; type: functional, cell-based; details: dose microM 0.1-30, time 72.0 hrs; summary of the method: as §1
C-33-A [7] = assay: Antiproliferative activity against human C33A cells assessed as reduction in cell viability after 72 hrs by MTT assay; type: functional, cell-based
Summary of the method: (§2)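 C33A cells were kept in MEM with 10% FBS, 1% nonessential amino acids and 1% penicillin–streptomycin–amphotericin B at 37 °C under 5% CO2. They were seeded at 10 000 cells/well and treated with 0.1–30 μM for 72 h. MTT (5 mg/mL solution) was added for 4 h, and formazan was dissolved in DMSO and read at 545 nm against untreated controls. IC50 values came from normalized sigmoidal curve fits.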

HeLa [8] = assay: Antiproliferative activity against human HeLa cells assessed as reduction in cell viability at 0.1 to 30 uM after 72 hrs by MTT assay; details: dose microM 0.1-30, time 72.0 hrs
MCF7 [9] = assay: Antiproliferative activity against human MCF7 cells assessed as reduction in cell viability at 0.1 to 30 uM after 72 hrs by MTT assay; details: dose microM 0.1-30, time 72.0 hrs
SiHa [10] = assay: Antiproliferative activity against human SiHa cells assessed as reduction in cell viability at 0.1 to 30 uM after 72 hrs by MTT assay; type: functional, cell-based; details: dose microM 0.1-30, time 72.0 hrs; summary of the method: as §1
T47D [11] = assay: Antiproliferative activity against human T47D cells assessed as reduction in cell viability after 72 hrs by MTT assay; type: functional, cell-based; summary of the method: as §1
C-33-A [12] = assay: Antiproliferative activity against human C33A cells assessed as reduction in cell viability at 0.1 to 30 uM after 72 hrs by MTT assay; type: functional, cell-based; details: dose microM 0.1-30, time 72.0 hrs; summary of the method: as §2
A2780 [13] = assay: Antiproliferative activity against human A2780 cells assessed as reduction in cell viability at 0.1 to 30 uM after 72 hrs by MTT assay; type: functional, cell-based; details: dose microM 0.1-30, time 72.0 hrs; summary of the method: as §1
NIH3T3 [14] = assay: Antiproliferative activity against mouse NIH/3T3 cells assessed as reduction in cell viability at 0.1 to 30 uM after 72 hrs by MTT assay; type: functional, cell-based; details: dose microM 0.1-30, time 72.0 hrs; summary of the method: as §1
SiHa [15] = assay: Antiproliferative activity against human SiHa cells assessed as reduction in cell viability after 72 hrs by MTT assay; type: functional, cell-based; summary of the method: as §1

Compound	Activity (HeLa [8])	Activity (MCF7 [9])	Activity (C-33-A [12])	Activity (A2780 [13])	Activity (NIH3T3 [14])	other results
C=Cc1c(C)c(O)cc2c1CCc1c-2ccc(O)c1C	–	–	–	–	–	IC50 (A2780 [1]): 7.3 µM; Ratio IC50 [2]: 2.5; IC50 (NIH3T3 [3]): > 30 µM; IC50 (MDA-MB-231): 9.4 µM; IC50 (HeLa [4]): 2.9 µM; IC50 (MCF7 [5]): 11.7 µM
C=Cc1cc(O)cc2ccc3c(C)c(O)ccc3c12	–	–	–	–	–	IC50 (SGC-7901): 35.9 µM; IC50 (AGS): 32.9 µM
C=CC1=C(C)C(=O)C=C2c3ccc(O)c(C)c3CC[C@@]21OC	Active	–	–	–	–	IC50 (A2780 [1]): 8.7 µM; IC50 (NIH3T3 [3]): 25.8 µM; Activity (T47D [6]): Active; IC50 (HeLa [4]): 0.9 µM; IC50 (MCF7 [5]): 6.2 µM; IC50 (C-33-A [7]): 5.3 µM
C=CC1=C(C)C(=O)C=C2c3ccc(O)c(C)c3CC[C@@]21OCC	Active	Active	–	–	–	IC50 (A2780 [1]): 2.8 µM; IC50 (NIH3T3 [3]): > 30 µM; Activity (T47D [6]): Active; IC50 (HeLa [4]): 3.7 µM; Activity (SiHa [10]): inactive; IC50 (T47D [11]): 8.8 µM; IC50 (C-33-A [7]): 4.9 µM
C=CC1=C(C)C(=O)C=C2c3ccc(O)c(C)c3CC[C@]21OC	inactive	inactive	inactive	inactive	–	–
C=CC1=C(C)C(=O)C=C2c3ccc(O)c(C)c3CC[C@]21OCC	inactive	–	inactive	inactive	–	Activity (SiHa [10]): inactive
C=CC1=C(C)C(=O)C(OCCCC)(OCCCC)c2c1ccc1c2C=CC(=O)C1(C)OCCCC (racemic)	inactive	inactive	inactive	inactive	inactive	–
C=CC1=C(C)C(=O)C=C2C3(OCC)C=CC(=O)C(C)=C3CCC21OCC (racemic)	inactive	inactive	inactive	inactive	inactive	–
C=CC1=C2CCc3c(ccc(O)c3C)C2=CC(=O)C1(C)OCC (racemic)	inactive	inactive	inactive	inactive	inactive	–
C=Cc1c(C)c(O)c(OC)c2c3c(ccc12)C(C)(OC)C(=O)C=C3 (racemic)	inactive	inactive	inactive	inactive	inactive	–
C=Cc1c(C)c(O)cc2c3c(ccc12)C(C)(OCC)C(=O)C=C3 (racemic)	inactive	inactive	inactive	inactive	inactive	–
C=CC1=C(C)C(=O)C=C2C3(OC)C=CC(=O)C(C)=C3CCC21OC (racemic; 2a)	inactive	inactive	inactive	inactive	inactive	–
C=CC1=C(C)C(=O)C=C2C3(OC)C=CC(=O)C(C)=C3CCC21OC (racemic; 2b)	inactive	inactive	inactive	inactive	inactive	–
C=CC1=C(C)C(=O)C=C2C3=C(CCC21OCC)C(C)(OCC)C(=O)C=C3 (racemic; 6a)	Active	Active	Active	Active	Active	–
C=CC1=C(C)C(=O)C=C2C3=C(CCC21OCC)C(C)(OCC)C(=O)C=C3 (racemic; 6b)	Active	Active	Active	Active	Active	–
C=CC1=C(C)C(=O)C=C2C3=C(CC[C@@]21OC)[C@](C)(OC)C(=O)C=C3 (stereo in doubt)	Active	–	–	–	–	IC50 (A2780 [1]): 7.7 µM; IC50 (NIH3T3 [3]): 21.6 µM; Activity (T47D [6]): Active; IC50 (SiHa [15]): 20 µM; IC50 (T47D [11]): 15 µM; IC50 (C-33-A [7]): 5.3 µM
C=CC1=C(C)C(=O)C=C2C3=C(CC[C@]21OC)[C@@](C)(OC)C(=O)C=C3 (stereo in doubt)	–	–	–	–	–	IC50 (NIH3T3 [3]): > 30 µM; IC50 (SiHa [15]): 20 µM; IC50 (T47D [11]): 15 µM
C=CC1=C(C)C(=O)C=C2C3=C(CC[C@]21OC)[C@](C)(OC)C(=O)C=C3 (stereo in doubt)	–	–	–	–	–	IC50 (SiHa [15]): 20 µM; IC50 (T47D [11]): 15 µM
C=CC1=C(C)C(=O)C=C2C3=C(CC[C@@]21OC)[C@@](C)(OC)C(=O)C=C3 (stereo in doubt)	–	–	–	–	–	IC50 (SiHa [15]): 20 µM; IC50 (T47D [11]): 15 µM
